Results published in ChEMBL document CHEMBL1138564, “Microwave-induced synthesis and anti-microbial activities of 7,10,11,12-tetrahydrobenzo[c]acridin-8(9H)-one derivatives” (2009).
Values after ≈ are worked out from the molar mass of the structure shown. Active and inactive are the calls of the source. No cut-off for these calls is given here.

How the values were obtained:
[1] = tested on: Trichoderma viride; experiment: Antimicrobial activity against Trichoderma viride NCIM 1195 at 500 ug/disk after 72 hrs by disk diffusion method; assay type: functional; details: NCIM 1195, 72 h, read-out: DIZ
Summary of the method: (§1)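 Fungal disc diffusion. 100 µl of suspension at 10⁶ CFU/ml was spread on Sabouraud's dextrose agar. Discs carrying test compound in DMSO were applied, with a DMSO-only disc as negative control. Plates were incubated at 27 °C for 72 h, and the zone of inhibition diameter was measured.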

[2] = tested on: Klebsiella aerogenes; experiment: Antimicrobial activity against Klebsiella aerogenes NCIM 2239 at 1000 ug/disk after 24 hrs by disk diffusion method; assay type: functional
Summary of the method: (§2)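 Disc diffusion on Mueller–Hinton agar. 100 µl of bacterial suspension at 10⁸ CFU/ml is spread on the plate. Discs carry test compounds at two loadings, dissolved in DMSO; DMSO alone serves as negative control. Ofloxacin disc is the positive reference. Plates are incubated at 37 °C for 24 h, and the inhibition zone diameter is measured.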

[3] = tested on: Lipomyces lipofer; experiment: Antimicrobial activity against Lipomyces lipofer NCIM 3252 at 1000 ug/disk after 72 hrs by disk diffusion method; assay type: functional
Summary of the method: (§3)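 Disc diffusion on Sabouraud's dextrose agar. 100 µl of fungal suspension at 10⁶ CFU/ml is spread on the plate. Discs carry test compounds at two loadings in DMSO; DMSO alone is the negative control. Clotrimazole disc is the positive reference. Plates are incubated at 27 °C for 72 h, and the zone of inhibition diameter is measured.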

[4] = tested on: Escherichia coli; experiment: Antimicrobial activity against Escherichia coli NCIM 2065 after 24 hrs by serial dilution method; assay type: functional; details: NCIM 2065, 24 h
Summary of the method: (§4)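 Broth dilution MIC in nutrient broth, run only for organisms found sensitive in disc diffusion. Compounds are two-fold serially diluted in 1 ml sterile broth per tube, spanning 3.9 to 1000. Inoculated tubes are incubated at 37 °C for 24 h.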

[5] = tested on: Aliivibrio fischeri; experiment: Antimicrobial activity against Vibrio fischeri NCIM 2154 at 500 ug/disk after 24 hrs by disk diffusion method; assay type: functional
Summary of the method: (§5)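 Disc diffusion. 100 µl of bacterial suspension at 10⁸ CFU/ml was spread on Mueller–Hinton agar. Discs loaded with test compound dissolved in DMSO were placed on the lawn, with a DMSO-only disc as negative control. Plates were incubated at 37 °C for 24 h, and the inhibition zone diameter was measured.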

[6] = tested on: Aspergillus flavus; experiment: Antimicrobial activity against Aspergillus flavus NCIM 902 at 1000 ug/disk after 72 hrs by disk diffusion method; assay type: functional; details: NCIM 902, 72 h, read-out: DIZ; summary of the method: as §3
[7] = tested on: Rhodotorula mucilaginosa; experiment: Antimicrobial activity against Rhodotorula rubra NCIM 3174 at 500 ug/disk after 72 hrs by disk diffusion method; assay type: functional; details: NCIM 3174, 72 h, read-out: DIZ; summary of the method: as §1
[8] = tested on: Trichoderma viride; experiment: Antimicrobial activity against Trichoderma viride NCIM 1195 after 72 hrs by serial dilution method; assay type: functional; details: NCIM 1195, 72 h
Summary of the method: (§6)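 MIC by broth dilution in Sabouraud's dextrose broth, run only on fungi found sensitive in the disc assay. Twofold serial dilutions were made in 1 ml broth per tube, covering 3.9 to 1000. Inoculated tubes were incubated at 27 °C for 72 h.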

[9] = tested on: Rhodotorula mucilaginosa; experiment: Antimicrobial activity against Rhodotorula rubra NCIM 3174 at 1000 ug/disk after 72 hrs by disk diffusion method; assay type: functional; details: NCIM 3174, 72 h, read-out: DIZ; summary of the method: as §1
[10] = tested on: Aliivibrio fischeri; experiment: Antimicrobial activity against Vibrio fischeri NCIM 2154 after 24 hrs by serial dilution method; assay type: functional; details: NCIM 2154, 24 h
[11] = tested on: Rhodococcus corynebacterioides; experiment: Antimicrobial activity against Corynebacterium rubrum NCIM 2252 at 1000 ug/disk after 24 hrs by disk diffusion method; assay type: functional; details: Rhodococcoides corynebacterioides; summary of the method: as §2
[12] = tested on: Bacillus cereus; experiment: Antimicrobial activity against Bacillus cereus NCIM 2155 at 1000 ug/disk after 24 hrs by disk diffusion method; assay type: functional; details: NCIM 2155, 24 h, read-out: DIZ; summary of the method: as §2
[13] = tested on: Pseudomonas aeruginosa; experiment: Antimicrobial activity against Pseudomonas aeruginosa NCIM 2200 at 1000 ug/disk after 24 hrs by disk diffusion method; assay type: functional; summary of the method: as §2
[14] = tested on: Staphylococcus; experiment: Antimicrobial activity against Staphylococcus albus NCIM 2178 at 1000 ug/disk after 24 hrs by disk diffusion method; assay type: functional; summary of the method: as §5
[15] = tested on: Penicillium chrysogenum; experiment: Antimicrobial activity against Penicillium chrysogenum NCIM 707 at 500 ug/disk after 72 hrs by disk diffusion method; assay type: functional; summary of the method: as §3
[16] = tested on: Bacillus cereus; experiment: Antimicrobial activity against Bacillus cereus NCIM 2155 at 500 ug/disk after 24 hrs by disk diffusion method; assay type: functional; details: NCIM 2155, 24 h, read-out: DIZ; summary of the method: as §2
[17] = tested on: Staphylococcus; experiment: Antimicrobial activity against Staphylococcus albus NCIM 2178 at 500 ug/disk after 24 hrs by disk diffusion method; assay type: functional; summary of the method: as §5
[18] = tested on: Escherichia coli; experiment: Antimicrobial activity against Escherichia coli NCIM 2065 at 1000 ug/disk after 24 hrs by disk diffusion method; assay type: functional; details: NCIM 2065, 24 h, read-out: DIZ; summary of the method: as §2
[19] = tested on: Lipomyces lipofer; experiment: Antimicrobial activity against Lipomyces lipofer NCIM 3252 at 500 ug/disk after 72 hrs by disk diffusion method; assay type: functional; summary of the method: as §3
[20] = tested on: Klebsiella aerogenes; experiment: Antimicrobial activity against Klebsiella aerogenes NCIM 2239 at 500 ug/disk after 24 hrs by disk diffusion method; assay type: functional; summary of the method: as §2
[21] = tested on: Aliivibrio fischeri; experiment: Antimicrobial activity against Vibrio fischeri NCIM 2154 at 1000 ug/disk after 24 hrs by disk diffusion method; assay type: functional; summary of the method: as §5
[22] = tested on: Bacillus subtilis; experiment: Antimicrobial activity against Bacillus subtilis NCIM 2063 at 500 ug/disk after 24 hrs by disk diffusion method; assay type: functional; details: NCIM 2063, 24 h, read-out: DIZ; summary of the method: as §2
[23] = tested on: Bacillus subtilis; experiment: Antimicrobial activity against Bacillus subtilis NCIM 2063 after 24 hrs by serial dilution method; assay type: functional; details: NCIM 2063, 24 h; summary of the method: as §4
[24] = tested on: Aspergillus parasiticus; experiment: Antimicrobial activity against Aspergillus parasiticus NCIM 904 at 500 ug/disk after 72 hrs by disk diffusion method; assay type: functional; details: NCIM 904, 72 h, read-out: DIZ; summary of the method: as §3
[25] = tested on: Proteus vulgaris; experiment: Antimicrobial activity against Proteus vulgaris NCIM 2027 at 1000 ug/disk after 24 hrs by disk diffusion method; assay type: functional; summary of the method: as §2
[26] = tested on: Proteus vulgaris; experiment: Antimicrobial activity against Proteus vulgaris NCIM 2027 at 500 ug/disk after 24 hrs by disk diffusion method; assay type: functional; summary of the method: as §2
[27] = tested on: Rhodotorula mucilaginosa; experiment: Antimicrobial activity against Rhodotorula rubra NCIM 3174 after 72 hrs by serial dilution method; assay type: functional; details: NCIM 3174, 72 h; summary of the method: as §6
[28] = tested on: Aspergillus parasiticus; experiment: Antimicrobial activity against Aspergillus parasiticus NCIM 904 at 1000 ug/disk after 72 hrs by disk diffusion method; assay type: functional; details: NCIM 904, 72 h, read-out: DIZ; summary of the method: as §3
[29] = tested on: Salmonella typhimurium; experiment: Antimicrobial activity against Salmonella Typhimurium NCIM 2501 at 1000 ug/disk after 24 hrs by disk diffusion method; assay type: functional, Salmonella enterica subsp. enterica serovar Typhimurium; summary of the method: as §5
[30] = tested on: Rhodococcus corynebacterioides; experiment: Antimicrobial activity against Corynebacterium rubrum NCIM 2252 at 500 ug/disk after 24 hrs by disk diffusion method; assay type: functional; details: Rhodococcoides corynebacterioides; summary of the method: as §2
[31] = tested on: Escherichia coli; experiment: Antimicrobial activity against Escherichia coli NCIM 2065 at 500 ug/disk after 24 hrs by disk diffusion method; assay type: functional; details: NCIM 2065, 24 h, read-out: DIZ; summary of the method: as §2
[32] = tested on: Aspergillus fumigatus; experiment: Antimicrobial activity against Aspergillus fumigatus NCIM 902 at 1000 ug/disk after 72 hrs by disk diffusion method; assay type: functional; details: NCIM 902, 72 h, read-out: DIZ; summary of the method: as §3
[33] = tested on: Salmonella typhimurium; experiment: Antimicrobial activity against Salmonella Typhimurium NCIM 2501 at 500 ug/disk after 24 hrs by disk diffusion method; assay type: functional, Salmonella enterica subsp. enterica serovar Typhimurium; summary of the method: as §5
[34] = tested on: Aspergillus flavus; experiment: Antimicrobial activity against Aspergillus flavus NCIM 902 at 500 ug/disk after 72 hrs by disk diffusion method; assay type: functional; details: NCIM 902, 72 h, read-out: DIZ; summary of the method: as §3
[35] = Salmonella enterica, NCIM 2501, 24 h, read-out: DIZ
[36] = Salmonella enterica subsp. enterica serovar Typhimurium

CC1(C)CC(=O)C2=C(C1)Nc1c(ccc3ccccc13)C2c1ccc(Cl)cc1 (configuration not stated)
zone of inhibition at 500 µg/disc [1]: 7 mm
zone of inhibition at 1000 µg/disc ([2]; NCIM 2239, 24 h, read-out: DIZ): 11 mm
diameter of the inhibition zone (DIZ) [3]: inactive
MIC [4]: 62.5 µg/mL (≈ 161 µM)
zone of inhibition at 500 µg/disc ([5]; NCIM 2154, 24 h, read-out: DIZ): 7 mm
zone of inhibition at 1000 µg/disc [6]: 8 mm
zone of inhibition at 500 µg/disc [7]: 9 mm
MIC [8]: 62.5 µg/mL (≈ 161 µM)
zone of inhibition at 1000 µg/disc [9]: 13 mm
MIC [10]: 62.5 µg/mL (≈ 161 µM)
zone of inhibition at 1000 µg/disc ([11]; NCIM 2252, 24 h, read-out: DIZ): 10 mm
zone of inhibition at 1000 µg/disc [12]: 13 mm
zone of inhibition at 1000 µg/disc ([13]; NCIM 2200, 24 h, read-out: DIZ): 9 mm
zone of inhibition at 1000 µg/disc ([14]; NCIM 2178, 24 h, read-out: DIZ): 9 mm
diameter of the inhibition zone (DIZ) [15]: inactive
zone of inhibition at 500 µg/disc [16]: 10 mm
zone of inhibition at 500 µg/disc ([17]; NCIM 2178, 24 h, read-out: DIZ): 7 mm
zone of inhibition at 1000 µg/disc [18]: 9 mm
diameter of the inhibition zone (DIZ) [19]: inactive
zone of inhibition at 500 µg/disc ([20]; NCIM 2239, 24 h, read-out: DIZ): 8 mm
zone of inhibition at 1000 µg/disc ([21]; NCIM 2154, 24 h, read-out: DIZ): 9 mm
zone of inhibition at 500 µg/disc [22]: 8 mm
MIC [23]: 31.2 µg/mL (≈ 80.4 µM)
zone of inhibition at 500 µg/disc [24]: 12 mm
zone of inhibition at 1000 µg/disc ([25]; NCIM 2027, 24 h, read-out: DIZ): 10 mm
zone of inhibition at 500 µg/disc ([26]; NCIM 2027, 24 h, read-out: DIZ): 9 mm
MIC [27]: 15.6 µg/mL (≈ 40.2 µM)
zone of inhibition at 1000 µg/disc [28]: 17 mm
zone of inhibition at 1000 µg/disc [29, 35]: 11 mm
zone of inhibition at 500 µg/disc ([30]; NCIM 2252, 24 h, read-out: DIZ): 7 mm
zone of inhibition at 500 µg/disc [31]: 7 mm
zone of inhibition at 1000 µg/disc [32]: 8 mm
zone of inhibition at 500 µg/disc [33, 35]: 9 mm
zone of inhibition at 500 µg/disc [34]: 7 mm

O=C1CCCC2=C1C(c1ccccc1O)c1ccc3ccccc3c1N2 (configuration not stated)
zone of inhibition at 500 µg/disc [1]: 9 mm
diameter of the inhibition zone (DIZ) [2]: inactive
diameter of the inhibition zone (DIZ) [3]: inactive
MIC [4]: 125 µg/mL (≈ 366 µM)
diameter of the inhibition zone (DIZ) [5]: inactive
zone of inhibition at 1000 µg/disc [6]: 11 mm
zone of inhibition at 500 µg/disc [7]: 11 mm
MIC [8]: 62.5 µg/mL (≈ 183 µM)
zone of inhibition at 1000 µg/disc [9]: 13 mm
diameter of the inhibition zone (DIZ) [11]: inactive
zone of inhibition at 1000 µg/disc [12]: 8 mm
diameter of the inhibition zone (DIZ) [13]: inactive
diameter of the inhibition zone (DIZ) [14]: inactive
diameter of the inhibition zone (DIZ) [15]: inactive
zone of inhibition at 500 µg/disc [16]: 7 mm
diameter of the inhibition zone (DIZ) [17]: inactive
zone of inhibition at 1000 µg/disc [18]: 9 mm
diameter of the inhibition zone (DIZ) [19]: inactive
diameter of the inhibition zone (DIZ) [20]: inactive
diameter of the inhibition zone (DIZ) [21]: inactive
zone of inhibition at 500 µg/disc [22]: 8 mm
MIC [23]: 62.5 µg/mL (≈ 183 µM)
zone of inhibition at 500 µg/disc [24]: 9 mm
diameter of the inhibition zone (DIZ) [25]: inactive
diameter of the inhibition zone (DIZ) [26]: inactive
MIC [27]: 15.6 µg/mL (≈ 45.7 µM)
zone of inhibition at 1000 µg/disc [28]: 10 mm
diameter of the inhibition zone (DIZ) [29, 36]: inactive
diameter of the inhibition zone (DIZ) [30]: inactive
zone of inhibition at 500 µg/disc [31]: 8 mm
zone of inhibition at 1000 µg/disc [32]: 12 mm
diameter of the inhibition zone (DIZ) [33, 36]: inactive
zone of inhibition at 500 µg/disc [34]: 8 mm
